Measurements taken from ChEMBL document CHEMBL4359903, “1,2,4-Oxadiazole derivatives targeting EGFR and c-Met degradation in TKI resistant NSCLC” (Eur J Med Chem, 2019).
The source made the active and inactive calls. No cut-off for these calls is given here.

What was measured:
MDA-MB-231 = assay: Antiproliferative activity against human MDA-MB-231 cells assessed as reduction in cell viability incubated for 72 hrs by MTT assay; format: functional, cell-based; settings: MDA-MB-231, 72 h
In short: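 MTT viability assay after 72 h of drug exposure. Cells seeded at 5000 per well in 10% FBS and left overnight, then treated in 5% FBS. MTT added for 1 h, dye dissolved in DMSO, absorbance read at 570 nm. Viability given relative to vehicle-treated cells.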

A549 [1] = assay: Antiproliferative activity against wild type human A549 cells assessed as reduction in cell viability incubated for 48 hrs by MTT assay; format: functional, cell-based; settings: A549, 48 h
In short: (§1)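 Cells seeded at 5000 per well in 10% FBS and left overnight, then exposed to agent or DMSO in 5% FBS for 48 h. MTT added for 1 h, dye dissolved in DMSO, absorbance read at 570 nm. Viability given as percent of vehicle control. At least three independent experiments, means ± SD.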

NCI-H1975 [2] = assay: Antiproliferative activity against human NCI-H1975 cells harbouring EGFR L858R/T790M double mutant assessed as reduction in cell viability incubated for 48 hrs by MTT assay; format: functional, cell-based; settings: NCI-H1975, 48 h; in short: as §1
CL97 [3] = assay: Antiproliferative activity against human CL97 cells harbouring EGFR G719A/T790M mutant assessed as reduction in cell viability incubated for 48 hrs by MTT assay; format: functional, cell-based; settings: CL97, 48 h; in short: as §1
A549 [4] = assay: Antiproliferative activity against wild type human A549 cells assessed as reduction in cell viability incubated for 72 hrs by MTT assay; format: functional, cell-based; settings: A549, 72 h
PC-9 = assay: Antiproliferative activity against human PC9 cells harbouring EGFR delE746-A750 mutant assessed as reduction in cell viability incubated for 72 hrs by MTT assay; format: functional, cell-based; settings: PC-9, 72 h
[5] = Antiproliferative activity against human CL68 cells harbouring EGFR delE746-A750/T790M mutant assessed as reduction in cell viability incubated for 72 hrs by MTT assay; format: functional, cell-based
CL97 [6] = assay: Antiproliferative activity against human CL97 cells harbouring EGFR G719A/T790M mutant assessed as reduction in cell viability incubated for 72 hrs by MTT assay; format: functional, cell-based; settings: CL97, 72 h
[7] = tested on: Epidermal growth factor receptor (Homo sapiens), P00533 [UNDEFINED MUTATION]; assay: Induction of EGFR E746-A750 deletion mutant degradation in human PC9 cells assessed as reduction in EGFR expression at 0.2 to 0.6 uM incubated for 48 hrs by Western blot analysis; format: cell-based
In short: (§2)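 After 48 h treatment, cells were scraped and lysed in 1% SDS, 50 mM Tris-HCl pH 8.0, 10 mM EDTA with protease and phosphatase inhibitors. Lysates sonicated, protein measured by BCA, equal amounts run on SDS-PAGE and blotted to nitrocellulose. Primary antibodies (EGFR, c-Met, S473-Akt, Akt, GAPDH) used at 1:1000 overnight at 4 °C, HRP secondaries at 1:5000, ECL detection.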

[8] = tested on: Epidermal growth factor receptor (Homo sapiens), P00533 [UNDEFINED MUTATION]; assay: Induction of EGFR E746-A750 deletion/T790M mutant degradation in human CL68 cells assessed as reduction in EGFR expression at 0.2 to 0.6 uM incubated for 48 hrs by Western blot analysis; format: cell-based; in short: as §2
[9] = target: Hepatocyte growth factor receptor (Homo sapiens) (UniProt P08581); assay: Induction of c-MET degradation in wild type human A549 cells assessed as reduction in c-Met expression at 0.2 to 0.6 uM incubated for 48 hrs by immunoblot analysis; format: cell-based; in short: as §2
Chain of Hepatocyte growth factor receptor (Homo sapiens) (P08581 whole entry): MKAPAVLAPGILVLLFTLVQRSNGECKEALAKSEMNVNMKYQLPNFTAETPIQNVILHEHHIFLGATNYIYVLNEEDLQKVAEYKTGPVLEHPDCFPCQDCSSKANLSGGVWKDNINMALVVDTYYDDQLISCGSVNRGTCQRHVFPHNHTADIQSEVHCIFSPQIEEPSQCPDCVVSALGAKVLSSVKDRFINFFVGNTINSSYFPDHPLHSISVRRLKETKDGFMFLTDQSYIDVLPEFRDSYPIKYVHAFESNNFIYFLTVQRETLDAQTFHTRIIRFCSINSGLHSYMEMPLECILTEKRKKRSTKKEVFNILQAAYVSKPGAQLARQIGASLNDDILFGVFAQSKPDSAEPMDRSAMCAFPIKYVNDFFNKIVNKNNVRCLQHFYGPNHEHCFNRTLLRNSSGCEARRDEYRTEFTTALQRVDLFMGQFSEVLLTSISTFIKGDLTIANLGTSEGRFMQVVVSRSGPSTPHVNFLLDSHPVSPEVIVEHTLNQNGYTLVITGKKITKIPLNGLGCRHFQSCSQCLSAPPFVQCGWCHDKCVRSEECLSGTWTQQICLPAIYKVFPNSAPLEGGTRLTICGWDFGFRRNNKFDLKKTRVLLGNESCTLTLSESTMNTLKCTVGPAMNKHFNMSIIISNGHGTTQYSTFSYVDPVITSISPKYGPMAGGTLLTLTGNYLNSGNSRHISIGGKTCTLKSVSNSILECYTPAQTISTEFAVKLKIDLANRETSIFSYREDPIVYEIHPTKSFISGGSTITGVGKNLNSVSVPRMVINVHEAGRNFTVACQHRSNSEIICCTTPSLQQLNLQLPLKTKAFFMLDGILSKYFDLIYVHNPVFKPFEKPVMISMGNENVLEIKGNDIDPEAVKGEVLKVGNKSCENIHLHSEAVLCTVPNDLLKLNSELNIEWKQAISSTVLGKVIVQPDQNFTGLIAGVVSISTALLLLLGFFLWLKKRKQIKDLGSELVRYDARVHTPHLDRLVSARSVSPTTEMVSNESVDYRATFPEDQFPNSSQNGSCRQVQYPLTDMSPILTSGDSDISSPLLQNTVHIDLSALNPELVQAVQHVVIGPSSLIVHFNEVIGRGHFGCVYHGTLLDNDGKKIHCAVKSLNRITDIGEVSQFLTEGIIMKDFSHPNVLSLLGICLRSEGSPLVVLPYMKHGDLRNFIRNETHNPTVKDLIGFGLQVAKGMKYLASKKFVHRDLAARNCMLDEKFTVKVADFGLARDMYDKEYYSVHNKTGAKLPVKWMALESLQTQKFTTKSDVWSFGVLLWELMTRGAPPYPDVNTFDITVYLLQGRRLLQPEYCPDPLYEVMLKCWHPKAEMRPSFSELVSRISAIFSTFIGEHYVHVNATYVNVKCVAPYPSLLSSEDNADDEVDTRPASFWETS

[10] = target: Hepatocyte growth factor receptor (Homo sapiens) (UniProt P08581); assay: Induction of c-MET degradation in human CL68 cells harbouring EGFR delE746-A750/T790M assessed as reduction in c-Met expression at 0.2 to 0.6 uM incubated for 48 hrs by Western blot analysis; format: cell-based; in short: as §2
[11] = target: Hepatocyte growth factor receptor (Homo sapiens) (UniProt P08581); assay: Induction of c-MET degradation in human CL97 cells harbouring EGFR G719A/T790M assessed as reduction in c-Met expression at 0.2 to 0.6 uM incubated for 48 hrs by Western blot analysis; format: cell-based; in short: as §2
[12] = target: Epidermal growth factor receptor (Homo sapiens) (UniProt P00533); assay: Inhibition of EGFR in wild type human A549 cells assessed as reduction in Akt phosphorylation at 0.2 to 0.6 uM incubated for 48 hrs by Western blot analysis; format: cell-based; in short: as §2
[13] = tested on: Epidermal growth factor receptor (Homo sapiens), P00533 [L858R,T790M]; assay: Induction of EGFR L858R/T790M double mutant degradation in human NCI-H1975 cells assessed as reduction in Akt phosphorylation at 0.2 to 0.6 uM incubated for 48 hrs by Western blot analysis; format: cell-based; in short: as §2
[14] = tested on: Epidermal growth factor receptor (Homo sapiens), P00533 [UNDEFINED MUTATION]; assay: Induction of EGFR E746-A750 deletion/T790M mutant degradation in human CL68 cells assessed as Akt phosphorylation at 0.4 to 0.8 uM incubated for 48 hrs by Western blot analysis; format: cell-based; in short: as §2
[15] = target: Epidermal growth factor receptor (Homo sapiens) (UniProt P00533); assay: Effect on EGFR degradation in wild type human A549 cells assessed as reduction in EGFR mRNA expression at 0.2 to 0.6 uM incubated for 48 hrs by RT-PCR analysis; format: cell-based
In short: (§3)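 Total RNA extracted with TRIzol from H1975 and A549 cells treated at 0.2–0.6 µM. EGFR and c-Met mRNA assessed by RT-PCR.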

[16] = target: Hepatocyte growth factor receptor (Homo sapiens) (UniProt P08581); assay: Effect on c-MET degradation in wild type human A549 cells assessed as reduction in c-Met mRNA expression at 0.2 to 0.6 uM incubated for 48 hrs by RT-PCR analysis; format: cell-based; in short: as §3
[17] = target: Hepatocyte growth factor receptor (Homo sapiens) (UniProt P08581); assay: Effect on c-Met degradation in human NCI-H1975 cells harboring EGFR L858R/T790M double assessed as reduction in c-Met expression at 0.2 to 0.6 uM incubated for 48 hrs by RT-PCR analysis; format: cell-based; in short: as §3
CL97 [18] = assay: Cell cycle arrest in human CL97 cells harbouring EGFR G719A/T790M mutant assessed as increase in cells accumulation at G2/M phase at 0.4 to 0.8 uM incubated for 48 hrs by propidium iodide based flow cytometry; format: functional
In short: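 Cells plated at 3 × 10^5 per 6-cm dish and left overnight, then treated for 24 h and 48 h. Pellets fixed in 70% ethanol and stained with 40 µg/ml propidium iodide plus 20 µg/ml RNase A, 30 min on ice in the dark. DNA content read on a FACSCalibur flow cytometer.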

NCI-H1975 [19] = assay: Antitumor activity against human NCI-H1975 cells harbouring EGFR L858R/T790M double mutant xenografted in athymic Nude-Foxn1nu BALB/c mouse assessed as tumor growth inhibition at 50 mg/kg, po administered once daily via gavage for 20 days measured twice a week by caliper method relative to control; format: functional; settings: 480 h, read-out: TGI
NCI-H1975 [20] = assay: Antitumor activity against human NCI-H1975 cells harbouring EGFR L858R/T790M double mutant xenografted in athymic Nude-Foxn1nu BALB/c mouse assessed as reduction in c-Met expression in tumor lysates administered once daily via oral gavage for 20 days measured on day 20 by Western blot analysis; format: functional; settings: Neoplasm, Lysate
In short: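 H1975 xenografts in nude mice gavaged daily for 20 days with vehicle, 50 or 150 mg/kg. At study end mice were killed by CO2, and tumor lysates from four representative tumors per group were immunoblotted for EGFR and c-Met. Band intensities quantified by densitometry.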

`O=C(Nc1cccc(-c2nc(-c3ccc(NC(=O)c4cccnc4)cc3Cl)no2)c1)Nc1ccc(NC(=O)C2CC2)c(C(F)(F)F)c1` gave an IC50 (MDA-MB-231) of 0.2 µM, an IC50 (A549 [1]) of 0.3 µM and an IC50 (NCI-H1975 [2]) of 0.3 µM. The IC50 (CL97 [3]) was 0.6 µM, the IC50 (A549 [4]) was 0.2 µM and the IC50 (PC-9) was 0.5 µM. The IC50 [5] was 0.4 µM, the IC50 (CL97 [6]) was 0.5 µM and the Activity [7] was “Active”. For the same compound, the Activity [8] was “Active”, the Activity [9] was “Active” and the Activity [10] was “Active”. For the same compound, the Activity [11] was “Active”, the Activity [12] was “Active” and the Activity [13] was “Active”. For the same compound, the Activity [14] was “inactive”, the Activity [15] was “inactive” and the Activity [16] was “inactive”. The Activity [17] was “inactive”, the Activity (CL97 [18]) was “Active” and the inhibition in vivo at 50 mg/kg (NCI-H1975 [19]) was 29 to 37%. The Activity (NCI-H1975 [20]) was “Dose-dependent effect”.
